Data taken from ChEMBL document CHEMBL3861988, “Discovery of Selective Inhibitors Targeting Acetylcholinesterase 1 from Disease-Transmitting Mosquitoes” (J Med Chem, 2016).

Key:
[1] = target: Acetylcholinesterase (Anopheles gambiae) (UniProt Q869C3); experiment: Inhibition of Anopheles gambiae recombinant AChE1 expressed in baculovirus infected insect Sf9 cells at 50 uM using acetylthiocholine iodide as substrate measured over 60 secs by Ellman assay relative to control
Method in brief: (§1)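 Single-concentration HTS with secreted, non-purified Sf-9-expressed mosquito AChE1 in growth medium. Assay in 0.1 M phosphate buffer pH 7.4 with 0.2 mM DTNB and 1 mM acetylthiocholine iodide. Compounds were tested at a final 50 µM from DMSO stocks. The A412 slope was read over 60 s. Activity was expressed relative to the mean of eight uninhibited control wells per plate.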

Acetylcholinesterase [2] = target: Acetylcholinesterase (Anopheles gambiae, UniProt Q869C3); experiment: Inhibition of Anopheles gambiae recombinant AChE1 expressed in baculovirus infected insect Sf9 cells using acetylthiocholine iodide as substrate measured over 60 secs by Ellman assay
Method in brief: (§2)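 Dose-response Ellman assay on recombinant enzyme in 0.1 M phosphate pH 7.4 with 0.2 mM DTNB and 1 mM acetylthiocholine iodide. At least eight inhibitor concentrations were used, up to 1 mM, diluted from 100 mM DMSO stocks. Run manually at 30 °C with A412 read over 60 s. Activity is relative to uninhibited wells. IC50 was obtained by non-linear log[inhibitor] fitting from 2 replicates.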

[3] = Inhibition of Aedes aegypti recombinant AChE1 expressed in baculovirus infected insect Sf9 cells at 50 uM using acetylthiocholine iodide as substrate measured over 60 secs by Ellman assay relative to control; method in brief: as §1
[4] = Selectivity ratio of IC50 for human recombinant AChE to IC50 for Aedes aegypti recombinant AChE1
[5] = Selectivity ratio of IC50 for human recombinant AChE to IC50 for Anopheles gambiae recombinant AChE1
Acetylcholinesterase [6] = target: Acetylcholinesterase (Homo sapiens, UniProt P22303); experiment: Inhibition of human recombinant AChE using acetylthiocholine iodide as substrate measured over 60 secs by Ellman assay; method in brief: as §2
[7] = Inhibition of Aedes aegypti recombinant AChE1 expressed in baculovirus infected insect Sf9 cells using acetylthiocholine iodide as substrate measured over 60 secs by Ellman assay; method in brief: as §2
Acetylcholinesterase [8] = target: Acetylcholinesterase (Anopheles gambiae, UniProt Q869C3, G122S); experiment: Inhibition of Anopheles gambiae recombinant AChE1 G122S mutant using acetylthiocholine iodide as substrate by Ellman assay; method in brief: as §2
Acetylcholinesterase [9] = target: T1, Acetylcholinesterase (Mus musculus, UniProt P21836); experiment: Inhibition of mouse recombinant AChE using acetylthiocholine iodide as substrate measured over 60 secs by Ellman assay
T1 sequence (P21836 whole entry): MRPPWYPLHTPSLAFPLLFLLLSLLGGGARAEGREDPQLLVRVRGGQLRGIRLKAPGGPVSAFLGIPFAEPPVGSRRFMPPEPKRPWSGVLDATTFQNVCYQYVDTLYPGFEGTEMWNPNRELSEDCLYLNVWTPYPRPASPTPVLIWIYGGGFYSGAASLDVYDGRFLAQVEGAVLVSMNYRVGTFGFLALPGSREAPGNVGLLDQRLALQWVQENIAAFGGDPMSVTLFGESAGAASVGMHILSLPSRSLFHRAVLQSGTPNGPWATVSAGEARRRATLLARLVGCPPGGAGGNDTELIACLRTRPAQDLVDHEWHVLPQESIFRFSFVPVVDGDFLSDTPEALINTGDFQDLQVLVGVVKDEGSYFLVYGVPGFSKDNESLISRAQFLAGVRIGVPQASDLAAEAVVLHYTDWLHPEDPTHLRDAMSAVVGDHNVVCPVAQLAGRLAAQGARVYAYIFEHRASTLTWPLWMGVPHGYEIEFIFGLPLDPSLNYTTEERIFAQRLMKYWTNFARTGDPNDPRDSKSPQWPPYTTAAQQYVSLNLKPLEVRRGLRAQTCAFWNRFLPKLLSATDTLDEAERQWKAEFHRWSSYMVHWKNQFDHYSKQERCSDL

Structure (SMILES)	inhibition [1]	IC50 (Acetylcholinesterase [2])	inhibition [3]	Ratio IC50 [4]	Ratio IC50 [5]	IC50 (Acetylcholinesterase [6])	IC50 [7]	IC50 (Acetylcholinesterase [8])	IC50 (Acetylcholinesterase [9])
c1ccc(COc2ccc(CN3CCc4ccccc4C3)cc2)cc1	41%	2.9 µM	80%	> 67	> 67	> 200 µM			
CCSc1nc2sc3c(c2c(=O)n1-c1ccccc1)CCN(Cc1ccccc1)C3	94%	8.3 µM	93%	0.6	0.6	5.1 µM	8.8 µM		
O=C(c1ccccc1F)N1CCN(C2CCN(Cc3ccccc3)CC2)CC1	32%	17 µM	33%	> 12	> 12	> 200 µM	12 µM		
CCN1CCN(C2CCN(C(=O)COc3ccc(-c4ccccc4)cc3)CC2)CC1	92%	0.21 µM	76%			31 µM	0.22 µM	1.3 µM	18 µM
Fc1ccccc1COc1ccccc1CNCCN1CCOCC1	23%	> 500 µM	38%			> 500 µM	> 500 µM		
COc1ccc(CN2CC=C(c3ccc(F)cc3)CC2)cc1OCc1ccccc1	86%	> 100 µM	90%			> 200 µM	> 100 µM		
O=C(COc1ccccc1)N1CCN(C2CCN(Cc3ccccc3)CC2)CC1	24%	21 µM	18%	2	2	43 µM	19 µM		
CCOc1ccc(-n2c(SCc3nc(-c4ccccc4C)no3)nnc2-c2ccccc2)cc1	63%	> 1000 µM	1%			> 1000 µM	> 1000 µM		
O=C(COc1ccc(Cl)cc1Cl)Nc1ccc(CN2CCCCC2)cc1	93%	0.26 µM	91%				0.44 µM	1.2 µM	
O=S(=O)(NCCSc1nnc(-c2ccco2)n1-c1ccccc1)c1ccccc1	76%	> 1000 µM	82%			> 1000 µM	> 1000 µM		
